Measured values taken from PMC3845662 (Analytical chemistry, 2013).
Several values for one entry are separate records, joined by “and”; a condition that tells them apart may be missing. Equal values may be shown once.

Columns and labels:
[1] = target: T1, Hsp70-Bag3 complex (Homo sapiens, UniProt P0DMV8); experiment: CE-LIF screen / dose response for inhibition of the Hsp70-Bag3 interaction; type: binding; details: for hit in CE screen, reconfirmed with repurchased compound by DRC: primary screen 20 μM, repurchased compound dose response; for classification from electropherogram (artifact): 20 μM compound
Outline: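 Incubated ≥15 min at ambient temperature with dry-spotted compound; unlabelled Hsp70 as positive control. Coated capillary, 10 cm, 25 °C, pH 7.5 phosphate/Tween buffer, 500 V/cm. LIF bound/free peak-area ratio; screen hits ≥3 SD.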

[2] = target: T1, Hsp70-Bag3 complex; experiment: Flow cytometry protein interaction assay; type: binding; details: for cross-test of CE hit by DRC in FCPIA: repurchased compound, dose response; for result in original FCPIA screen: single concentration 20 μM, hit = inhibition ≥ 3 SD from negative controls
Outline: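 Biotinylated Hsp70 was immobilised on streptavidin polystyrene beads for 1 h, then mixed with Alexa Fluor 488-labelled Bag3 (30 nM final) and compound or DMSO. Unlabelled Hsp70 served as positive control. After 15 min, median bead-associated fluorescence was read by flow cytometry. Screen used 20 μM; hits ≥3 SD from negative controls.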

[3] = tested on: Hsp70; details: cited from earlier work
[4] = 0.5 μM Hsp70–488 and 0.5 μM Bag3

T1 sequence (P0DMV8 whole entry, one chain of several): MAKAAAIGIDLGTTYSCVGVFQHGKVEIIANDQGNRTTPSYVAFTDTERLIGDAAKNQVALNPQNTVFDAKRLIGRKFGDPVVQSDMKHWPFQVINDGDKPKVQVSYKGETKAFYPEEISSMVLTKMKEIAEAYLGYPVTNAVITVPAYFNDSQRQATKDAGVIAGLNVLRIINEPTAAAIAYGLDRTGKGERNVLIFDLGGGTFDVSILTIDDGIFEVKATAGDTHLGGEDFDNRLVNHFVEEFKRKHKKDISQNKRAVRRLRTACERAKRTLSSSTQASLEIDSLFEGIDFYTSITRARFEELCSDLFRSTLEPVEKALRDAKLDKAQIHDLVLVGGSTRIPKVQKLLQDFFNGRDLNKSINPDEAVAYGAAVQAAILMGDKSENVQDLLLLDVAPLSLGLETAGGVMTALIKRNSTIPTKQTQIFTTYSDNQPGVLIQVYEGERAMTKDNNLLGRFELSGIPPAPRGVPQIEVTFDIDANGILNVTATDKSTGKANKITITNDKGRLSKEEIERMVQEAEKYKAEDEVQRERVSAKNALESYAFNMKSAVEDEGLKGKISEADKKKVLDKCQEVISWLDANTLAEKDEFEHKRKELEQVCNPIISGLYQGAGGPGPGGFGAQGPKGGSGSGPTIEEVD

## CC1=C(O)C(=O)C=C2C1=CC=C1[C@@]2(C)CC[C@@]2(C)[C@@H]3C[C@](C)(C(=O)O)CC[C@]3(C)CC[C@]12C [celastrol]
[1]
  hit in CE screen, reconfirmed with repurchased compound by DRC: found by CE
[2]
  cross-test of CE hit by DRC in FCPIA: reconfirmed by FCPIA
  result in original FCPIA screen: missed in the original FCPIA screen

## O=C(O[C@@H]1Cc2c(O)cc(O)cc2O[C@@H]1c1cc(O)c(O)c(O)c1)c1cc(O)c(O)c(O)c1 [Epigallocatechin gallate]
[1]; 15 μM compound, 0.5 μM Hsp70–488 and 0.5 μM Bag3
  classification from electropherogram: confirmed PPI inhibitor

## Oc1cc2c(cc1O)C1c3ccc(O)c(O)c3OCC1(O)C2 (centres unmarked) [haematoxylin]
[1]; [4]
  classification from electropherogram (artifact): identified as an aggregator

## O=C(O)CN(CC(=O)O)Cc1cc2c(cc1O)Oc1cc(O)c(CN(CC(=O)O)CC(=O)O)cc1C21OC(=O)c2ccccc21 [calcein]
[1]; [4]
  classification from electropherogram (artifact): identified as a fluorescent compound that interferes with detection of free Hsp70–488

## unlabeled Hsp70: unlabeled recombinant human Hsp70 (HSPA1) used as competitor and positive control
[1]; 0.5 μM Hsp70–488 and 0.5 μM Bag3 with increasing unlabeled Hsp70
  IC50 (decrease of bound to free peak area ratio): 240 ± 3 nM and 240 nM

## O=c1c(O)c(-c2cc(O)c(O)c(O)c2)oc2cc(O)cc(O)c12 [myricetin]
[1]
  hit in CE screen, reconfirmed with repurchased compound by DRC: found by CE
[2]
  cross-test of CE hit by DRC in FCPIA: reconfirmed by FCPIA
  result in original FCPIA screen: missed in the original FCPIA screen
[3]
  known modulator of Hsp70: known modulators of Hsp70
